Screening results as filed in PubChem BioAssay.
TRPC6 activator: mouse TRPC6 channel activation; B-score at 10 µM; 310,000 compounds, 0.13% hits; HEK293-TRPC6 membrane potential dye fluorescence; active compounds read high; Q61143; AID 2550;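 active = B-score of the integrated fluorescence ratio above library mean plus 3 SD, and starting fluorescence ratio within library mean plus 5 SD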;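 note: higher score means more depolarization so channel activation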
Target sequence (Q61143 whole entry, looked up): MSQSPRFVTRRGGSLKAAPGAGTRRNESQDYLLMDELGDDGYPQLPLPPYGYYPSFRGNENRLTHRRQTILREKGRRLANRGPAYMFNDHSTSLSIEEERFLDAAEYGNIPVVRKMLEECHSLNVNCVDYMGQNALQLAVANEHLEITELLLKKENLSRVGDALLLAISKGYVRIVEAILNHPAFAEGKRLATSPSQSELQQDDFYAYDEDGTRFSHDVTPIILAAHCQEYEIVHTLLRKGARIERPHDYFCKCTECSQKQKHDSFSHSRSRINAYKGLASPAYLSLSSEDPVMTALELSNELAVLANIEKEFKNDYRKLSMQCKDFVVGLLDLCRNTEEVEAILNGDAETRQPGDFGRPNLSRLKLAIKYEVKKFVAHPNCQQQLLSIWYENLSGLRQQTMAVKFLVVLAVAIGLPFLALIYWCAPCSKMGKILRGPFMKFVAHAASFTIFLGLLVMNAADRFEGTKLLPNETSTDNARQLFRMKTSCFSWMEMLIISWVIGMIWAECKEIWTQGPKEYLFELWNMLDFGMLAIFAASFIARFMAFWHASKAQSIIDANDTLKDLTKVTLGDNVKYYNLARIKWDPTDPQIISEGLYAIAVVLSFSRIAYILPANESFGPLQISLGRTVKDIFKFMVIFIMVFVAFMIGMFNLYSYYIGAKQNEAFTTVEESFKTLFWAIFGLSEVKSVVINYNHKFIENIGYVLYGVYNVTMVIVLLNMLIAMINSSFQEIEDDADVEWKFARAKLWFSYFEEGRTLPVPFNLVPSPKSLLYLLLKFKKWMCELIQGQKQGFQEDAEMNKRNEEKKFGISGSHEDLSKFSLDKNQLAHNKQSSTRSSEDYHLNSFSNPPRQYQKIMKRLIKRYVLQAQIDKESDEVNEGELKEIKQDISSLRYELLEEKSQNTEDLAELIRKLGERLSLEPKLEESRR
TRPC4 block: TRPC4 (mouse) channel inhibition. 300,000 compounds, 0.39% hits. Q9QUQ5. HEK293 TRPC4beta/mu-opioid, DAMGO-evoked Fluo4 calcium flux; active compounds read low. B-score at 10 µM;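 active = B-score over 3 SD under the library average, no early fluorescence shift, positive overall ratio signal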
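System: stable TRPC4beta/mu-opioid receptor HEK293 cells; Dosing: single-point compound dosing; Measured by: Fluo4 Ca2+ flux fluorescence; Read-out basis: per-well B score of integrated baseline-normalized Fluo4 ratio.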
Kir21 block: blocks the mouse Kir2.1 inward-rectifier potassium channel | P35561 | HEK293-Kir2.1, FluxOR thallium flux fluorescence; active compounds read low | B-score at 10 µM | 310,000 compounds, 0.85% hits;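 active = fluorescence ratio B-score at or below minus 3 SD of library scores, with starting-brightness B-score within 2 SD, cut at about -4.2 in these data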;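 note: channel flux triggered by added potassium and thallium sulfate stimulus; B-score of peak minus minimum fluorescence over baseline after thallium stimulus; more negative B-score means stronger Kir2.1 block with less thallium influx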
TRPC4 PAM: allosteric potentiators of mouse TRPC4 channel; 310,000 compounds, 0.42% hits; HEK293 TRPC4beta/mu-opioid, DAMGO EC20, Fluo-4 Ca2+ flux; active compounds read high; B-score at 10 µM; Q9QUQ5;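 active = B-score of calcium response area above 5 SD of library B-scores, with initial fluorescence ratio within 5 SD of library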;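 note: B-score of integrated fluorescence ratio over time as area under calcium response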
TRPC4 agonist: TRPC4 (mouse) channel activation; Q9QUQ5; HEK293 TRPC4beta/mu-opioid, Fluo4 calcium fluorescence; active compounds read high; B-score at 10 µM; 310,000 compounds, 0.49% hits; AID 2237;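 active = B-score above 5 SD of library B-scores, and initial fluorescence ratio not above library mean plus 5 SD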;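 note: positive B-score marks a calcium rise read as TRPC4 activation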
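Assay system: HEK293 cells stably co-expressing mouse TRPC4beta and mu-opioid receptor / Timing: Fluo4 dye loading 45 min at room temperature, 110 s recording / Signal: Fluo4 calcium-sensitive dye fluorescence, kinetic, 1 Hz baseline / Read-out: integrated baseline-normalised fluorescence ratio, converted to per-well B score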
TRPC6 inh: inhibitors of mouse TRPC6 channel | Q61143 | HEK293-TRPC6, membrane potential dye, ACh-evoked depolarization; active compounds read low | B-score at 10 µM | 310,000 compounds, 1.1% hits | AID 2553;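 active = B-score under library mean minus 3 SD, initial fluorescence not abnormally high, positive integrated signal ratio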;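 note: B-score derived from integrated fluorescence ratio over the kinetic read; more negative B-score means stronger inhibition of depolarization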
TRPC4 sel inh 2: second check of whether TRPC6 inhibitors also affect mouse TRPC4; 920 compounds, 42% hits; shares compounds with TRPC6 inh; HEK293 TRPC4/MOR, membrane potential dye fluorescence; channel activated by saturating DAMGO dose; inhibition, % at 10 µM;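 active = compounds whose fluorescence signal differed from control wells by over 3 SD, either direction, in both duplicate plates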
TRPC4 spec: mouse TRPC4 off-target activity of TRPC6 inhibitors; HEK293 TRPC4/mu-opioid, membrane potential fluorescence; AID 2777; activity change, negative = inhibition, % at 10 µM; shares compounds with TRPC6 inh; 920 compounds, 61% hits;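 active = rise or fall in signal beyond 3 SD of buffer-only wells in both replicate plates, either sign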;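 note: integrated kinetic ratio of fluorescence range over baseline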
HEK293 MPD ctr 2-1: parental HEK293 nonspecific activity of TRPC6 inhibitors, second screen; parental HEK293 membrane potential dye fluorescence; maximal acetylcholine challenge after compound addition; 920 compounds, 31% hits; shares compounds with TRPC6 inh; signal change vs control, % at 10 µM;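 active = membrane potential signal moving either way by over 3 SD of the maximum-effect control, in both duplicate plates, meaning non-specific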
HEK293 MPD ctr-1: parental HEK293 nonspecific activity of TRPC6 inhibitors. shares compounds with TRPC6 inh. parental HEK293 membrane potential dye fluorescence. membrane potential signal change, % at 10 µM. 920 compounds, 60% hits. AID 2780;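 active = membrane potential signal shifting up or down by more than 3 SD of buffer-only wells, on both duplicate plates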
HEK293 MPD ctr-2: counter-screen for TRPC6 modulators: effect in parental HEK293 cells. shares compounds with TRPC6 inh. membrane potential dye fluorescence. membrane potential signal change, % at 10 µM. 2,400 compounds, 51% hits;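 active = membrane potential signal moves up or down beyond 5 SD from buffer-only wells, on both duplicate plates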
HEK293 MPD ctr 2-2: second check of TRPC6 modulator effects in parental HEK293 cells. shares compounds with TRPC6 inh. membrane potential dye fluorescence; after compound, maximal acetylcholine stimulation. inhibition, % at 10 µM. 2,400 compounds, 14% hits;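 active = membrane potential signal drops by more than 5 SD from the mean control signal, in both duplicate plates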;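 note: plate controls were acetylcholine ECmax control wells for no effect and buffer only wells for full effect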
TRPC4/MOR mod: selectivity of TRPC6 modulators against mouse TRPC4; shares compounds with TRPC6 inh; HEK293 TRPC4/mu-opioid, membrane potential fluorescence; percent change from control (negative = decrease, positive = increase), % at 10 µM; 2,400 compounds, 69% hits;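 active = membrane potential signal moved up or down beyond 5 SD of buffer control wells, in both duplicate plates, actives on both sides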;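 note: plate controls were assay buffer wells for no effect and DAMGO maximal-effect wells for full effect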
TRPC4 ctr inh 2: second selectivity test of TRPC6 modulators against mouse TRPC4. 2,400 compounds, 55% hits. shares compounds with TRPC6 inh. inhibition, % at 10 µM. HEK293 TRPC4/mu-opioid, membrane potential dye fluorescence; stimulated with maximal-effect DAMGO;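 active = drop in membrane potential signal beyond 5 SD of the control wells in both duplicate plates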;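 note: TRPC4 counter screen for TRPC6 hits run under conditions tuned for TRPC6 not TRPC4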
TRPC6 inh conf: confirmation of mouse TRPC6 inhibitors | shares compounds with TRPC6 inh | HEK293-TRPC6, membrane potential dye, ACh-evoked depolarization | inhibition, % at 10 µM | 3,300 compounds, 43% hits;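 active = fluorescence ratio falls more than 5 SD below the full-stimulation control mean, in both duplicate runs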;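 note: integrated fluorescence ratio of peak minus minimum over baseline after agonist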
TRPC6 act conf: confirmation of mouse TRPC6 activators. shares compounds with TRPC6 inh. HEK293-TRPC6 membrane potential dye fluorescence, FDSS. activation, % at 10 µM. 2,800 compounds, 11% hits. AID 488961;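 active = ratio signal rise beyond 5 SD above unstimulated control wells' mean, seen in both duplicate runs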;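 note: plate controls were buffer EC0 wells for no effect and acetylcholine ECmax response for full effect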
* marks the source's active call; other numbers are inactive results; i = inactive; . = no result shown. Compounds with a hit are over-represented: about 2.9% of the library has one in this group of screens.

SMILES	TRPC6 activator	TRPC4 block	Kir21 block	TRPC4 PAM	TRPC4 agonist	TRPC6 inh	HEK293 MPD ctr-2	HEK293 MPD ctr 2-2	TRPC4/MOR mod	TRPC4 ctr inh 2	TRPC6 inh conf	TRPC6 act conf	others
CC(C)c1ccc(NC(=S)NCCc2c[nH]c3ccccc23)cc1	i	i	-0.39	i	i	i	.	.	.	.	.	.
CCCCCCc1c(O)nc(SCC(=O)O)[nH]c1=O	i	i	0.35	i	i	i	.	.	.	.	.	.
CC1CCCN(C(=O)CN(C)S(=O)(=O)c2cccc3nsnc23)C1 (stereo unspecified)	i	i	-0.45	i	i	i	.	.	.	.	.	.
COC(=O)c1ccc(/C=N/OCC(=O)NC2CCCCCCC2)cc1	i	i	1.89	i	i	-9.09*	.	.	.	.	i	.	TRPC4 sel inh 2=i;TRPC4 spec=3.9%*;HEK293 MPD ctr 2-1=i;HEK293 MPD ctr-1=3.9%*
Cc1ccc(Nc2nc(-c3sc(N)nc3C)cs2)cc1	i	i	-0.54	i	i	-7.66*	.	.	.	.	i	i	TRPC4 sel inh 2=i;TRPC4 spec=-10.9%*;HEK293 MPD ctr 2-1=i;HEK293 MPD ctr-1=-237.0%*
Cc1ccc(OCCCCCCN2CCNCC2)cc1	i	i	-1.63	i	i	-6.73*	.	.	.	.	i	i	TRPC4 sel inh 2=47.5%*;TRPC4 spec=0.1%*;HEK293 MPD ctr 2-1=i;HEK293 MPD ctr-1=7.4%*
CN(C)CCNCCCOc1ccccc1-c1ccccc1	i	i	-0.61	i	i	i	.	.	.	.	.	.
CCCNC(=O)Cn1c(=O)/c(=C\c2ccc(-c3ccc([N+](=O)[O-])cc3)o2)s/c1=C\C(=O)C(C)(C)C	32.5*	i	-14.2	i	i	i	977.5%*	i	274.0%*	i	i	281.0%*
CCOc1ccc(-n2c(-c3ccc(OC)cc3)c[n+]3c2CCCCC3)cc1	i	i	-2.9	i	i	i	.	.	.	.	.	.
CN(C)CCOC(=O)c1ccc2c(c1)S(=O)(=O)c1ccccc1C2=O	i	i	-0.19	i	i	i	.	.	.	.	.	.
N=c1c(C(=O)NCc2ccc3c(c2)OCO3)cc2c(=O)n3ccccc3nc2n1Cc1cccnc1	i	i	0.6	i	i	i	.	.	.	.	.	.
NS(=O)(=O)c1ccc(NC(=O)COC(=O)COc2cccc(C(F)(F)F)c2)cc1	i	i	-0.05	i	i	i	.	.	.	.	.	.
CC(C)Sc1nc2c(c(=O)[nH]c(=O)n2C)n1CC(O)COc1ccccc1 (stereo unspecified)	i	i	1.12	i	i	-5.79*	i	i	10.5%*	i	66.0%*	i
CCOC(=O)C1C(=O)NC(c2ccccc2)=NC1c1ccc(Cl)cc1 (stereo unspecified)	i	i	-0.01	i	i	i	.	.	.	.	.	.
NS(=O)(=O)c1ccc(NN=C2CCN(Cc3ccccc3)CC2)c([N+](=O)[O-])c1	i	i	0.66	17*	i	-5.72*	i	i	i	i	i	i
O=C(COC(=O)c1c(Cl)cccc1Cl)NC1CCCCC1	12*	i	-0.01	i	i	i	121.0%*	i	23.5%*	i	.	171.0%*
COc1ccc(CN(C(=O)CN2C(=O)COc3ccccc32)C2CCCC2)c(OC)c1	11.8*	i	-0.01	i	i	i	319.0%*	i	i	i	i	i
Cc1ccc(S(=O)(=O)N2CCN(C(=O)c3ccccc3)CC2)c(C)c1NS(C)(=O)=O	i	i	1.88	i	i	i	.	.	.	.	.	.
c1cc2c3c(cccc3c1)C(N1CCCCC1)=N2	i	i	-0.63	i	i	-10.7*	-195.0%*	78.5%*	-51.5%*	93.0%*	75.5%*	i
c1ccc(Nc2nc(NCC3CCCO3)c3ccccc3n2)cc1 (stereo unspecified)	i	-6*	-15.3*	i	i	-8.84*	.	.	.	.	53.3%*	i	TRPC4 sel inh 2=31.0%*;TRPC4 spec=-15.2%*;HEK293 MPD ctr 2-1=i;HEK293 MPD ctr-1=-135.0%*
COc1ccc(CC(=O)NCCS(=O)(=O)N2CCN(c3ccccc3)CC2)cc1OC	i	i	2.11	i	i	i	.	.	.	.	.	.
CCN(CC)CC#CCOC(=O)C(O)(c1ccccc1)C1CCCCC1 (stereo unspecified)	i	i	-1.15	i	i	-6.43*	121.0%*	97.0%*	26.0%*	i	81.0%*	.
COc1cccc(/C=N/NC(=S)NC2CC3CC2C2C=CCC32)c1O (stereo unspecified)	i	i	0.36	i	i	i	.	.	.	.	.	.
N=c1c(C(=O)NC2CCCC2)cc2c(=O)n3ccccc3nc2n1C1CCCC1	i	i	1.37	i	i	-10.8*	-144.0%*	62.0%*	-31.0%*	58.0%*	55.5%*	i
CC/C(O)=C1\C(=O)CCCC1=NCc1nc2ccccc2[nH]1	i	i	-0.69	i	i	i	.	.	.	.	.	.
c1cc(Nc2ncnc3sc4c(c23)CCC4)ccn1	i	i	1.03	i	i	-5.63*	-241.5%*	67.0%*	-39.0%*	38.5%*	55.0%*	i
C#CCSc1nc(=O)c2cccnc2n1-c1ccc(C)cc1	i	i	0.93	i	i	i	.	.	.	.	.	.
